# Kir21 inh: Kir2.1 (mouse) channel inhibition. P35561. HEK293-Kir2.1, FluxOR thallium flux fluorescence; active compounds read low. B-score at 10 µM. hit rate 0.85% among 310,000. AID 1672;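 active means fluorescence ratio B-score at or below minus 3 SD of library scores, with starting-brightness B-score within 2 SD, cut at about -4.2 in these data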;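 further: channel flux triggered by added potassium and thallium sulfate stimulus; B-score of peak minus minimum fluorescence over baseline after thallium stimulus; more negative B-score means stronger Kir2.1 block with less thallium influx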
# KCNK3 block: human KCNK3 channel inhibition, primary screen. CHO-KCNK3 thallium flux, FluxOR fluorescence; active compounds read low. B-score at 10 µM. hit rate 0.84% among 340,000. AID 602410;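 active means B-score under library mean minus 4 SD, starting fluorescence ratio at most library mean plus 5 SD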;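 further: more negative B-score means stronger inhibition of thallium flux through KCNK3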
# KCNQ1 block: human KCNQ1 channel inhibition | P51787 | CHO-K1 KCNQ1, FluxOR thallium flux fluorescence; active compounds read high | B-score at 10 µM | hit rate 1.3% among 310,000;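 active means compounds whose thallium flux B-score, printed positive for inhibition, exceeds three library SD while starting fluorescence stays within three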;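 further: channel opened by potassium depolarization with thallium stimulus after 20 min compound exposure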
# hERG protect: shields human hERG channel from block by proarrhythmic agents; Q12809; CHO-hERG, FluxOR thallium flux, dofetilide IC70 present; activation (rescue from dofetilide block), less the hit threshold, % at 10 µM; hit rate 0.51% among 310,000; AID 1511;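 active means activation above the mean of controls blocked by dofetilide plus 5 SD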;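 further: thallium influx through hERG after potassium depolarization seen as dye fluorescence rise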
# KCNK9 inh: inhibitors of human KCNK9 two-pore domain potassium channel; Q9NPC2; HEK293 KCNK9, FluxOR thallium flux fluorescence; active compounds read low; B-score at 10 µM; hit rate 1.2% among 310,000;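 active means ratio B-score over 3 SD below the library mean, with starting fluorescence within 5 SD of its mean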;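 further: negative B-score means less thallium flux so channel inhibition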
# Target sequence (Q9NPC2 whole entry, looked up, the tested form may be a part): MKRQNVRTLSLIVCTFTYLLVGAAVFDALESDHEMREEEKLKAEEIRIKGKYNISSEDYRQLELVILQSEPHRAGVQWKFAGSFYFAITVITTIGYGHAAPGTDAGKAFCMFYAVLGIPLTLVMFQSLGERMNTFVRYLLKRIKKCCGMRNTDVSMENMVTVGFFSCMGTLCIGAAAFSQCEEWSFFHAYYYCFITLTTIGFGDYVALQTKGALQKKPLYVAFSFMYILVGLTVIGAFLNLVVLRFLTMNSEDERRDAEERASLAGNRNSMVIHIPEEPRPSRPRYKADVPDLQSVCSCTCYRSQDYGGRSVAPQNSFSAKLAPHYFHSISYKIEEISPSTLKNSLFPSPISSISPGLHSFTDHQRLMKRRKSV
# KCNQ1 pot: human KCNQ1 channel potentiation or activation | CHO-K1 KCNQ1, thallium flux FluxOR fluorescence; active compounds read high | B-score at 10 µM | hit rate 0.35% among 310,000 | AID 2648;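 active means fluorescence ratio B-score, a plate-corrected score, at least three library SD, with initial intensity B-score within 5 SD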
#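 System: CHO-K1 cells stably expressing KCNQ1 / Medium: assay buffer for compound exposure, DMSO matched across wells / Reagent: thallium- and potassium-containing depolarizing buffer / Compound: one concentration, matched DMSO / Incubation: 20 min compound pretreatment at room temperature / Measured by: kinetic FluxOR fluorescence, 10 s baseline plus 110 s post-stimulus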
# KCNK3 confirm: human KCNK3 channel inhibition, confirmation assay; shares compounds with KCNK3 block; CHO-KCNK3 thallium flux, FluxOR fluorescence; 0% buffer, 100% carvedilol maximal block; ratio percent of control, % at 10 µM; hit rate 99% among 2,400;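 active means ratio percent of control, averaged over triplicates, above buffer control mean plus 5 SD, cut at about 64% in these data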;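 further: ratio is the fluorescence rise from min to max over baseline after thallium stimulus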
# KCNK3 noninduced: activity in cells without induced KCNK3 expression | thallium flux ratio (lower = more inhibition) at 10 µM | hit rate 40% among 2,400 | AID 651747 | shares compounds with KCNK3 block | non-induced KCNK3 parental cells, FluxOR thallium flux; active compounds read low;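 active means thallium flux ratio, averaged over three wells, more than 5 SD below the buffer control mean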;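 further: host cells are CHO cells without KCNK3 induction; ratio is peak minus trough fluorescence over baseline then normalized to buffer controls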
# * = called active by the depositor; i = inactive; x = no result shown. A selection: hits, their analogues and other compounds. The true share with any hit is near 3.7%.
SMILES,Kir21 inh,KCNK3 block,KCNQ1 block,hERG protect,KCNK9 inh,KCNQ1 pot,KCNK3 confirm,KCNK3 noninduced
N#Cc1nc(COc2ccccc2F)oc1NCCc1ccccc1,0.84,-10*,i,-8,i,i,102*,i
CC(C)n1cc(-c2ccc(Cl)cc2)cc(C#N)c1=O,3.1,-10*,i,0,i,i,107*,i
CC(OC(=O)/C=C/c1ccc2ccccc2n1)C(=O)Nc1ccc(S(N)(=O)=O)cc1 (stereo not drawn),-0.15,i,i,-6,i,i,x,x
O=S(=O)(CCSc1nc2ccccc2o1)c1nc2ccccc2s1,-3.5,i,i,-6,i,i,x,x
NS(=O)(=O)c1ccc(CCNC(=O)CSc2ccc([N+](=O)[O-])cc2)cc1,-0.01,i,i,-9,i,i,x,x
Cc1nnc(SCC(=O)Nc2nccs2)n1N,2.2,i,i,-3,i,i,x,x
CNC(=O)C12CC3CC(C1)CC(c1ccc(C)cc1)(C3)C2,-0.69,i,i,-6,i,i,x,x
CCc1c(O)nc(SCc2ccccc2)n(C(C)CC)c1=O (stereo not drawn),-3.7,i,i,-5,i,i,x,x
S=C(Nc1ccc2nsnc2c1)NC1CCCCC1,-0.61,i,i,-13,i,i,x,x
Cc1ccc(NS(=O)(=O)c2ccc3c(c2)OCCCO3)cc1S(=O)(=O)N1CCOCC1,x,i,x,x,x,x,x,x
Cc1cc(C)c2nc(-c3cccc(Cl)c3)c(C)c(C(=O)N3CCOCC3)c2c1,-0.99,-9.5*,i,-13,-7.4*,i,122*,0.15*
COC(=O)C1CCN(c2nc3ccccc3nc2C(C#N)C(=O)OCC(C)C)CC1 (stereo not drawn),0.5,i,i,-7,-6.8*,i,117*,0.15*
C=CCN(C(=O)Nc1ccc(OC)cc1)c1nnc(-c2ccncc2)s1,-0.1,-9.5*,i,-6,i,i,94*,i
NS(=O)(=O)c1ccc(CCNC/C=C/c2ccccc2)cc1,0.58,i,i,-2,i,i,x,x
CN1CCN(C2=C(Cl)C(=O)c3ccccc3C2=O)CC1,x,-14*,x,x,x,x,160*,0.057*
O=C(Nc1ccccc1N1CCCCC1)c1cccc(OC(F)F)c1,-0.22,-10*,i,-8,i,i,117*,0.15*
Cc1csc2ncnc(N3CCN(C(=O)Nc4ccc(OC(F)(F)F)cc4)CC3)c12,0.81,-9.7*,i,-20,i,i,109*,0.16*
COc1ccc(C)cc1NC(=O)c1cccc(C(=O)Nc2cc(C)ccc2OC)c1,0.61,-11*,i,-7,-8*,i,106*,i
CCCCn1c(N)c(-c2nc3ccccc3s2)c2c([N+](=O)[O-])nn(CC)c(=O)c21,2,-11*,i,-6,i,i,122*,0.13*
CN(c1ccc(Cl)cc1)c1cc(=O)n(C)c2ccccc12,-7*,-8.8*,i,-5,i,i,98*,i
CC(C)(C)c1ccc(C(=O)/C(C#N)=C/c2cccs2)cc1,2.3,-12*,6*,-5,i,i,111*,i
Cc1cccc(-n2cc(-c3ccc([N+](=O)[O-])cc3)[nH]c2=S)c1,1.7,i,i,-4,i,i,x,x
O=C(Nc1ccc(Cl)cc1)N(Cc1cccs1)Cc1cccs1,-0.04,-12*,i,-4,i,i,130*,i
Cc1cccc(-n2c(SCC(=O)Nc3nnc(C)s3)nnc2-c2ccoc2C)c1,1.9,-14*,i,-3,i,i,66*,0.16*
Oc1ccccc1-c1csc(-c2ccccc2)n1,1.6,-9.1*,i,-9,-6.6*,i,115*,0.14*
SMILES,Kir21 inh,KCNK3 block,KCNQ1 block,hERG protect,KCNK9 inh,KCNQ1 pot,KCNK3 confirm,KCNK3 noninduced
Nc1nonc1-n1nnc(C(=O)N/N=C/c2cc(Br)ccc2O)c1CNc1ccccc1,-1.4,-10*,i,-23,i,i,82*,i
N#C/C(=N\Nc1cccc(F)c1)C(=N)N1CCCCCC1,-0.22,i,i,-11,i,i,x,x
Cc1nnc(C)n1/N=C/c1cc(Br)ccc1O,1.3,i,i,-6,i,i,x,x
Cc1cc(C)c(S(=O)(=O)N2CCc3ccccc32)c(C)c1,0.01,-13*,6*,-11,i,i,115*,0.13*
CCOc1cc(/C=N/O)cc(Br)c1OCC(=O)NCc1ccccc1,-1.2,i,i,-3,i,i,x,x
CCN(C(=O)C1CCCN(c2ncnc3c2nc2n3CCCCC2)C1)c1cccc(Cl)c1 (stereo not drawn),-0.89,-12*,i,-17,i,i,89*,i
CCOC(=O)C1(CCCc2ccccc2)CCN(C(=O)CCOC)CC1,1.5,i,i,-6,i,i,x,x
C[C@H](CO)N1C[C@H](C)[C@@H](CN(C)S(=O)(=O)c2ccccc2)Oc2ccc(NC(=O)CCC(F)(F)F)cc2C1=O,x,i,x,x,x,x,x,x
Cc1cc(C)c2nc3sc(C(=O)N4CCOCC4)c(N)c3cc2c1,-1.4,-11*,i,-22,i,i,115*,0.13*
COc1cc(N/N=C/c2ccc(N(C)C)cc2)ncn1,1.3,i,i,-10,i,i,x,x
O=c1cc(-c2ccccc2)ss1,x,i,x,x,x,x,x,x
COc1cc(NC(=O)CNc2cccc(S(=O)(=O)N3CCOCC3)c2)cc(OC)c1,x,i,x,x,x,x,x,x
CCOc1ccc(N=C(C)c2ccccc2O)cc1,0,i,i,-1,i,i,x,x
CC1CCN(C(=O)CN2C(=O)NC3(CCC(C)CC3)C2=O)CC1 (stereo not drawn),x,i,x,x,x,x,x,x
Cn1c(SCc2cccc(Br)c2)nc2ccccc2c1=O,-1,-10*,i,-14,i,i,160*,0.082*
N#Cc1ccc(NC(=O)Cn2cnc(S(=O)(=O)N3CCc4ccccc43)c2)cc1,-0.33,i,i,-9,i,i,x,x
